Key:
Mus musculus [1] = assay: Analgesic activity in ICR mouse assessed as pain threshold variation at 0.13 mmol/kg, ip after 30 mins by tail flick test relative to control; type: functional
Outline: (§1)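 Male ICR mice (25 ± 2 g), kept on a 12/12 h light/dark cycle at 21 ± 2 °C for one day before use. Each received a single i.p. injection in 0.2 ml saline + 0.01 ml DMSO + 0.02 ml Tween-80. Vehicle-only mice served as controls. Basal tail-flick threshold was measured four times (BPT). Thresholds were then read every 30 min for 150 min. PTV = (post-dose threshold − BPT)/BPT. n = 10, x ± SD.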

[2] = Cardiovascular toxicity in rat aorta assessed as inhibition of noradrenaline-induced vasoconstriction at 5 mM relative to control; type: tissue-based; conditions: isolated rat aorta
Outline: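 Rat aortic strips were contracted with noradrenaline, washed, stabilized for 30 min, and contracted again. At peak contraction, compound was added (final 5 × 10^-3 M) or vehicle alone. The relaxant response was recorded as percentage inhibition of the contraction.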

Mus musculus [3] = assay: Thrombotic toxicity in ICR mouse assessed as tail bleeding time at 1.3 mmol/kg, ip after 30 mins; type: organism-based; conditions: in vivo, 0.5 h
Outline: (§2)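 Male ICR mice (25 ± 2 g) were kept one day on a 12/12 h light/dark cycle at 21 ± 2 °C. Each received a single i.p. dose of 1.30 mmol/kg in saline/DMSO/Tween-80 (0.2/0.01/0.02 ml), or the solvent only. The restrained mouse had 1 mm cut from the tail before dosing and at 5, 15, 30 and 60 min. Bleeding time (s) is reported as mean ± SD.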

Mus musculus [4] = assay: Analgesic activity in ICR mouse assessed as pain threshold variation at 0.13 mmol/kg, ip after 150 mins by tail flick test; type: functional; outline: as §1
Mus musculus [5] = assay: Analgesic activity in ICR mouse assessed as pain threshold variation at 0.13 mmol/kg, ip after 90 mins by tail flick test relative to control; type: functional; outline: as §1
Mus musculus [6] = assay: Analgesic activity in ICR mouse assessed as pain threshold variation at 0.13 mmol/kg, ip after 60 mins by tail flick test relative to control; type: functional; outline: as §1
Mus musculus [7] = assay: Analgesic activity in ICR mouse assessed as pain threshold variation at 0.13 mmol/kg, ip after 120 mins by tail flick test; type: functional; outline: as §1
Mus musculus [8] = assay: Thrombotic toxicity in ICR mouse assessed as tail bleeding time at 1.3 mmol/kg, ip after 60 mins; type: organism-based; conditions: in vivo, 1 h; outline: as §2
Mus musculus [9] = assay: Thrombotic toxicity in ICR mouse assessed as tail bleeding time at 1.3 mmol/kg, ip after 15 mins; type: organism-based; conditions: in vivo, 0.25 h; outline: as §2
Mus musculus [10] = assay: Thrombotic toxicity in ICR mouse assessed as tail bleeding time at 1.3 mmol/kg, ip after 5 mins; type: organism-based; conditions: in vivo; outline: as §2
Mus musculus [11] = assay: Analgesic activity in ICR mouse assessed as pain threshold variation at 0.0013 mmol/kg, ip after 60 mins by tail flick test relative to control; type: functional; outline: as §1
Mus musculus [12] = assay: Analgesic activity in ICR mouse assessed as pain threshold variation at 0.0013 mmol/kg, ip after 30 mins by tail flick test relative to control; type: functional; outline: as §1
Mus musculus [13] = assay: Analgesic activity in ICR mouse assessed as pain threshold variation at 0.0013 mmol/kg, ip after 90 mins by tail flick test relative to control; type: functional; outline: as §1
Mus musculus [14] = assay: Analgesic activity in ICR mouse assessed as pain threshold variation at 0.013 mmol/kg, ip after 30 mins by tail flick test relative to control; type: functional; outline: as §1
Mus musculus [15] = assay: Analgesic activity in ICR mouse assessed as pain threshold variation at 0.0013 mmol/kg, ip after 150 mins by tail flick test relative to control; type: functional; outline: as §1
Mus musculus [16] = assay: Analgesic activity in ICR mouse assessed as pain threshold variation at 0.013 mmol/kg, ip after 120 mins by tail flick test relative to control; type: functional; outline: as §1
Mus musculus [17] = assay: Analgesic activity in ICR mouse assessed as pain threshold variation at 0.013 mmol/kg, ip after 150 mins by tail flick test relative to control; type: functional; outline: as §1
Mus musculus [18] = assay: Analgesic activity in ICR mouse assessed as pain threshold variation at 0.013 mmol/kg, ip after 90 mins by tail flick test relative to control; type: functional; outline: as §1
Mus musculus [19] = assay: Analgesic activity in ICR mouse assessed as pain threshold variation at 0.0013 mmol/kg, ip after 120 mins by tail flick test relative to control; type: functional; outline: as §1
Mus musculus [20] = assay: Analgesic activity in ICR mouse assessed as pain threshold variation at 0.013 mmol/kg, ip after 60 mins by tail flick test relative to control; type: functional; outline: as §1

Compound	Activity (Mus musculus [1]) [%]	inhibition at 5000 µM [2] [%]	Activity (Mus musculus [3]) [s]	Activity (Mus musculus [4]) [%]	Activity (Mus musculus [5]) [%]	Activity (Mus musculus [6]) [%]	Activity (Mus musculus [7]) [%]	Activity (Mus musculus [8]) [s]	Activity (Mus musculus [9]) [s]	Activity (Mus musculus [10]) [s]	Activity (Mus musculus [11]) [%]	Activity (Mus musculus [12]) [%]	Activity (Mus musculus [13]) [%]	Activity (Mus musculus [14]) [%]	Activity (Mus musculus [15]) [%]	Activity (Mus musculus [16]) [%]	Activity (Mus musculus [17]) [%]	Activity (Mus musculus [18]) [%]	Activity (Mus musculus [19]) [%]	Activity (Mus musculus [20]) [%]
CC1(C)N=C(c2ccccc2)N(O)C1(C)C	43.67	22.9	118	35.48	37.07	37.68	37.41	117	119	117	–	–	–	–	–	–	–	–	–	–
COc1ccc(C2=NC(C)(C)C(C)(C)N2O)cc1	64.55	19.7	118	46.74	66.49	76.13	65.23	118	118	119	–	–	–	–	–	–	–	–	–	–
COc1ccc(C2=NC(C)(C)C(C)(C)N2O)cc1OC	50.9	17.9	118	35.37	54.54	50.12	38.43	118	117	117	–	–	–	–	–	–	–	–	–	–
CC1(C)N=C(c2ccc3c(c2)OCO3)N(O)C1(C)C	58.82	21.9	119	60.22	67.15	68.46	59.77	118	119	120	–	–	–	–	–	–	–	–	–	–
CC1(C)N=C(c2ccccc2O)N(O)C1(C)C	50.76	22.9	119	67.3	68.27	49.93	73.13	118	117	118	–	–	–	–	–	–	–	–	–	–
CC1(C)N=C(c2cccc(O)c2)N(O)C1(C)C	50.69	46.3	118	72.88	59.94	59.38	77.78	119	119	117	–	–	–	–	–	–	–	–	–	–
CC1(C)N=C(c2ccc(O)cc2)N(O)C1(C)C	57.6	13.6	119	27.62	79.8	74.74	53.45	119	118	116	–	–	–	–	–	–	–	–	–	–
COc1ccc(C2=NC(C)(C)C(C)(C)N2O)cc1O	44.33	35.1	117	41.62	60.71	59.85	50.77	119	118	120	–	–	–	–	–	–	–	–	–	–
CC1(C)N=C(c2ccc([N+](=O)[O-])cc2)N(O)C1(C)C	44.15	32.7	117	47.81	36.31	38.32	35.97	117	117	118	–	–	–	–	–	–	–	–	–	–
CC1(C)N=C(c2ccc(Cl)cc2Cl)N(O)C1(C)C	46.97	15.9	119	45.99	44.1	46.31	46.12	119	117	117	–	–	–	–	–	–	–	–	–	–
CC1(C)N=C(c2ccccc2F)N(O)C1(C)C	66.15	22.7	119	90.94	73.25	72.72	75.97	119	117	117	36.02	27.64	36.96	45.44	47.03	56.97	69.89	54	37.8	53.11
CN(C)c1ccc(C2=NC(C)(C)C(C)(C)N2O)cc1	34.3	6.63	117	31.27	40.17	39.44	37.34	119	117	117	–	–	–	–	–	–	–	–	–	–
CC1(C)N=C(c2ccc(Br)cc2)N(O)C1(C)C	29.02	18.4	118	70.19	75.18	89.78	75.77	120	119	118	43.9	11.32	34.49	19.33	26.57	52.98	47.7	53.75	31.87	68.89
CC1(C)N=C(c2ccccc2[N+](=O)[O-])N(O)C1(C)C	28.95	30.2	119	40.04	45.93	45.14	50.91	118	119	119	–	–	–	–	–	–	–	–	–	–
COc1ccc(C2=NC(C)(C)C(C)(C)N2O)c(OC)c1	52.93	23.3	119	37.89	44.96	44.85	38.34	117	118	118	–	–	–	–	–	–	–	–	–	–
CC1(C)N=C(c2ccc(Cl)c(Cl)c2)N(O)C1(C)C	20.52	22.8	118	50.62	41.9	21.43	40.17	117	118	118	–	–	–	–	–	–	–	–	–	–
CC1(C)N=C(c2cccc([N+](=O)[O-])c2)N(O)C1(C)C	52.76	31.8	119	70.83	63.46	62.07	60.26	117	118	117	–	–	–	–	–	–	–	–	–	–
Cc1ccc(C2=NC(C)(C)C(C)(C)N2O)cc1	42.06	16.7	117	45.41	48.82	55.16	39.96	119	118	119	–	–	–	–	–	–	–	–	–	–
COc1cc(C2=NC(C)(C)C(C)(C)N2O)ccc1O	47.57	20.6	119	40.56	60.65	61.52	52.21	117	118	119	–	–	–	–	–	–	–	–	–	–
